TRPC4 PAM: positive allosteric modulators of TRPC4, primary screen, cell-based, mouse TRPC4beta, HEK293 mu-opioid, Fluo-4 calcium | Short transient receptor potential channel 4 (Mus musculus), Q9QUQ5 | DAMGO EC20, Fluo-4 Ca2+ flux; active compounds read high | B-score at 10 µM | hit rate 0.42% among 310,000;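 active = B-score of calcium response area above 5 SD of library B-scores, with initial fluorescence ratio within 5 SD of library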;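 also: B-score of integrated fluorescence ratio over time as area under calcium response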
TRPC6 inh: mouse TRPC6 channel inhibitors, primary screen, cell-based, HEK293, membrane potential dye | Short transient receptor potential channel 6 (Mus musculus), Q61143 | ACh-evoked depolarization; active compounds read low | B-score at 10 µM | hit rate 1.1% among 310,000 | AID 2553, 2010;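 active = B-score under library mean minus 3 SD, initial fluorescence not abnormally high, positive integrated signal ratio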;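 also: B-score derived from integrated fluorescence ratio over the kinetic read; more negative B-score means stronger inhibition of depolarization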
Yeast superoxide: reduction of superoxide in aged yeast, primary screen, HTS. superoxide response (% of plate mean), % at 10 µM. S. cerevisiae aged cells, superoxide DHE fluorescence; active compounds read low. AID 2690, 2010. hit rate 0.18% among 330,000;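 active = superoxide response under a set limit, about three screen SD below normal, cut at about 65% in these data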;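 also: yeast aged for seven days with compound at 30 °C before DHE staining; 100% = average MFI of all compound-treated wells on the plate with controls excluded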
TRPC6 activator: mouse TRPC6 channel activators, primary screen, cell-based, HEK293, membrane potential dye; B-score at 10 µM; AID 2550, 2010; HEK293-TRPC6 membrane potential dye fluorescence; active compounds read high; hit rate 0.13% among 310,000;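 active = B-score of the integrated fluorescence ratio above library mean plus 3 SD, and starting fluorescence ratio within library mean plus 5 SD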;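 also: higher score means more depolarization so channel activation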
TRPC4 inh: inhibitors of mouse TRPC4 channel, primary screen, Fluo4 calcium, HEK293 TRPC4beta/mu-opioid cells; Short transient receptor potential channel 4 (Mus musculus), Q9QUQ5; DAMGO-evoked Fluo4 calcium flux; active compounds read low; B-score at 10 µM; hit rate 0.39% among 300,000;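 active = B-score over 3 SD under the library average, no early fluorescence shift, positive overall ratio signal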
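Signal: kinetic Fluo4 fluorescence imaging of calcium influx. Material: stable TRPC4beta/mu-opioid receptor HEK293 cells. Probe or stimulus: DAMGO in two steps, submaximal then maximal.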
TRPC4 agonist: activators of mouse TRPC4 channel, primary screen, Fluo4 calcium, HEK293 TRPC4beta/mu-opioid cells; hit rate 0.49% among 310,000; Fluo4 calcium fluorescence; active compounds read high; Short transient receptor potential channel 4 (Mus musculus), Q9QUQ5; AID 2237, 2010; B-score at 10 µM;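 active = B-score above 5 SD of library B-scores, and initial fluorescence ratio not above library mean plus 5 SD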;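 also: positive B-score marks a calcium rise read as TRPC4 activation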
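Material: HEK293 stable line with TRPC4beta plus mu-opioid receptor; technique: Fluo4 calcium-sensitive dye fluorescence, kinetic, 1 Hz baseline; timing: Fluo4 dye loading 45 min at room temperature, 110 s recording; controls: assay buffer as low control, maximal DAMGO as high control; read-out: integrated baseline-normalised fluorescence ratio, converted to per-well B score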
TRPC4 spec 2: mouse TRPC4 off-target activity of TRPC6 inhibitors, second screen; hit rate 42% among 920; shares compounds with TRPC6 inh; HEK293 TRPC4/MOR, membrane potential dye fluorescence; channel activated by saturating DAMGO dose; inhibition, % at 10 µM;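 active = compounds whose fluorescence signal differed from control wells by over 3 SD, either direction, in both duplicate plates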
TRPC4 spec: mouse TRPC4 modulation by TRPC6 hits, confirmation, selectivity assay for TRPC6 inhibitor project, cell-based, HEK293 TRPC4/mu-opioid, membrane potential dye; shares compounds with TRPC6 inh; membrane potential fluorescence; activity change, negative = inhibition, % at 10 µM; hit rate 61% among 920; AID 2777, 2010;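 active = rise or fall in signal beyond 3 SD of buffer-only wells in both replicate plates, either sign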;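 also: integrated kinetic ratio of fluorescence range over baseline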
HEK293 MPD ctr 2-1: nonspecific membrane potential effects, parental HEK293, confirmation, counter-screen for TRPC6 inhibitor project, cell-based, second counter screen; parental HEK293 membrane potential dye fluorescence; maximal acetylcholine challenge after compound addition; signal change vs control, % at 10 µM; shares compounds with TRPC6 inh; hit rate 31% among 920;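 active = membrane potential signal moving either way by over 3 SD of the maximum-effect control, in both duplicate plates, meaning non-specific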
HEK293 MPD ctr-1: membrane potential modulation in parental HEK293, confirmation, counter-screen for TRPC6 inhibitor project, cell-based; shares compounds with TRPC6 inh; parental HEK293 membrane potential dye fluorescence; membrane potential signal change, % at 10 µM; hit rate 60% among 920;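 active = membrane potential signal shifting up or down by more than 3 SD of buffer-only wells, on both duplicate plates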
HEK293 MPD ctr-2: parental HEK293 membrane potential modulation, confirmation, counter-screen for TRPC6 modulator project, cell-based | shares compounds with TRPC6 inh | membrane potential signal change, % at 10 µM | hit rate 51% among 2,400 | membrane potential dye fluorescence | AID 488924, 2010;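 active = membrane potential signal moves up or down beyond 5 SD from buffer-only wells, on both duplicate plates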
HEK293 MPD ctr 2-2: parental HEK293 nonspecific activity of TRPC6 modulators, second screen; shares compounds with TRPC6 inh; membrane potential dye fluorescence; after compound, maximal acetylcholine stimulation; inhibition, % at 10 µM; hit rate 14% among 2,400; AID 488926;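 active = membrane potential signal drops by more than 5 SD from the mean control signal, in both duplicate plates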;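 also: plate controls were acetylcholine ECmax control wells for no effect and buffer only wells for full effect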
TRPC4 ctr mod: TRPC4 modulation by TRPC6 hit compounds, confirmation, selectivity assay for TRPC6 modulator project, cell-based, HEK293 TRPC4/mu-opioid, membrane potential dye, mouse; AID 488927, 2010; shares compounds with TRPC6 inh; membrane potential fluorescence; percent change from control (negative = decrease, positive = increase), % at 10 µM; hit rate 69% among 2,400;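 active = membrane potential signal moved up or down beyond 5 SD of buffer control wells, in both duplicate plates, actives on both sides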;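 also: plate controls were assay buffer wells for no effect and DAMGO maximal-effect wells for full effect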
TRPC4/MOR inh 2: mouse TRPC4 off-target activity of TRPC6 modulators, second screen; shares compounds with TRPC6 inh; HEK293 TRPC4/mu-opioid, membrane potential dye fluorescence; stimulated with maximal-effect DAMGO; inhibition, % at 10 µM; hit rate 55% among 2,400;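 active = drop in membrane potential signal beyond 5 SD of the control wells in both duplicate plates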;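 also: TRPC4 counter screen for TRPC6 hits run under conditions tuned for TRPC6 not TRPC4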
TRPC6 block conf: mouse TRPC6 channel inhibitors, confirmation, HEK293 cells, membrane potential dye, duplicate; shares compounds with TRPC6 inh; ACh-evoked depolarization; inhibition, % at 10 µM; hit rate 43% among 3,300; AID 488960, 2010;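 active = fluorescence ratio falls more than 5 SD below the full-stimulation control mean, in both duplicate runs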;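 also: integrated fluorescence ratio of peak minus minimum over baseline after agonist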
TRPC6 act conf: mouse TRPC6 channel activators, confirmation, HEK293 cells, membrane potential dye, duplicate | shares compounds with TRPC6 inh | HEK293-TRPC6 membrane potential dye fluorescence, FDSS | activation, % at 10 µM | hit rate 11% among 2,800 | AID 488961, 2010;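 active = ratio signal rise beyond 5 SD above unstimulated control wells' mean, seen in both duplicate runs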;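 also: plate controls were buffer EC0 wells for no effect and acetylcholine ECmax response for full effect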
The depositor's hits bear a star; i = inactive; x = no result given; ! = a repeat was not active. Compounds with a hit are over-represented: about 2.3% of the library has one in this group of screens.

SMILES | TRPC4 PAM | TRPC6 inh | Yeast superoxide | TRPC6 activator | TRPC4 inh | TRPC4 agonist | HEK293 MPD ctr-2 | HEK293 MPD ctr 2-2 | TRPC4 ctr mod | TRPC4/MOR inh 2 | TRPC6 block conf | TRPC6 act conf | others
Cc1ccc(S(=O)(=O)Nc2nc3ccccc3nc2NCC2CCCO2)c(C)c1 (stereo not given) | i | i | 98 | 14* | i | i | i | i | i | i | i | i
CN(C)c1ccc(NC(=O)COC(=O)c2ccc3c(c2)OCO3)cc1 | x | x | 81 | x | x | x | x | x | x | x | x | x
CCCn1c(NCc2c[nH]c3ccccc23)nc2ccccc21 | i | -8.5* | 110 | i | i | i | x | x | x | x | i | i | TRPC4 spec 2=25%*;TRPC4 spec=-16%*;HEK293 MPD ctr 2-1=i;HEK293 MPD ctr-1=-209%*
COc1ccccc1CCNC(=O)CSc1ccc(-c2ccco2)nn1 | i | i | 100 | i | i | i | x | x | x | x | x | x
C#CCOCCOCCOCCNc1nc(N2CCN(C(=O)[C@H]([C@@H](C)CC)n3cc([C@@H](N)Cc4ccc(O)cc4)nn3)CC2)nc(N2CCN(C(=O)[C@H]([C@@H](C)CC)n3cc([C@@H](N)Cc4ccc(O)cc4)nn3)CC2)n1 | i | -6* | 106 | i | i | i | -102%* | i | -28%* | i | i | i
Cc1ccc(S(=O)(=O)NC2CCCCC2)c2nsnc12 | i | i | 88 | i | i | i | x | x | x | x | x | x
CC(C)(C)c1nnc(NC(=O)Cc2ccccc2[N+](=O)[O-])s1 | i | -6.4* | 113 | i | i | i | i | i | i | i | i | i
C(=N\Nc1nc(Nc2ccccc2)nc(N2CCOCC2)n1)/c1c[nH]c2ccccc12 | 11* | -6.1* | 98 | i | i | i | i | i | -20%* | 49%* | 48%* | i
COc1ccc(C(=O)C2CCCN(Cc3cccn3-c3ccc(Cl)cn3)C2)c(OC)c1 (stereo not given) | i | -5.8* | 107 | i | i | i | 134%* | i | 14%* | 89%* | 53%* | x
COc1ccccc1CC(=O)Nc1c[nH]c(=O)[nH]c1=O | i | i | 97 | i | i | i | x | x | x | x | x | x
Cc1ccc2c(c1)NC(=O)C(CC(=O)NCCCN1CCCCC1C)O2 (stereo not given) | i | i | 101 | i | i | i | x | x | x | x | x | x
Cc1ccc(C)c(-c2csc(N)c2C(=O)OC(C)C)c1 | i | i | 106 | i | i | i | x | x | x | x | x | x
CCOc1ccc(-n2c(SCC(=O)Nc3nccs3)nnc2-c2ccoc2C)cc1 | i | i | 80 | i | i | i | x | x | x | x | x | x
O=C(c1ccc(Cl)cc1)C1CCCN(C(=O)/C=C/c2ccccn2)C1 (stereo not given) | i | i | 101 | i | i | i | x | x | x | x | x | x
Cc1ccc(NC(=O)CSc2nc3ccccc3c(=O)n2CCCN2CCCCC2)cc1C | i | -7.9* | 95 | i | i | i | x | x | x | x | i | i | TRPC4 spec 2=33%*;TRPC4 spec=5.6%*;HEK293 MPD ctr 2-1=219%*;HEK293 MPD ctr-1=9.0%*
COc1cc(/C=C2\SC(=S)N(NS(=O)(=O)c3ccccc3)C2=O)ccc1O | i | i | 102 | 15* | i | i | 490%* | 74%* | 64%* | i | i | 57%*
CCN1CCN(CCCOc2ccc(Cl)cc2Br)CC1 | i | i | 96 | i | i | i | x | x | x | x | x | x
Clc1ccc2c(c1)C(N1CCNCC1)Cc1ccccc1S2 (stereo not given) | i | -5.4* | 115 | i | i | i | i | i | i | 74%* | 64%* | i
Cc1ccc(NC(=O)c2nc3nccc(C)n3n2)c(C)c1 | i | i | 114 | i | i | i | x | x | x | x | x | x
O=[N+]([O-])c1ccc(CN2CCOCCOCCN(Cc3ccc([N+](=O)[O-])cc3)CCOCC2)cc1 | i | -5.5* | 108 | i | i | i | i | i | -12%* | 74%* | 46%* | i
O=[N+]([O-])c1nn(-c2ccc(Cl)cc2)n(O)c1=NCc1ccccc1 | i | i | 112 | i | i | i | x | x | x | x | x | x
CCN1CCN(C(=S)c2ccc(SC)cc2)CC1 | i | i | 89 | i | i | i | x | x | x | x | x | x
